According to ChEMBL document CHEMBL1149780, “Unsaturated fluoro-ketopyranosyl nucleosides: synthesis and biological evaluation of 3-fluoro-4-keto-beta-d-glucopyranosyl derivatives of N(4)-benzoyl cytosine and N(6)-benzoyl adenine” (Eur J Med Chem, 2008):

What was measured:
[1] = Ratio of CC50 for Caco-2 cells to IC50 for rotavirus infected human Caco2 cells assessed as inhibition of infectivity following virus attachment
Caco-2 [2] = test: Cytotoxicity against human Caco-2 cells after 72 hrs; type: functional; details: Caco-2, 72 h
In short: (§1)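 Caco-2, H4 (normal intestinal), MCF-7 and skin melanoma cells seeded at 6 × 10^6 cells per plate, given 3-fold serial dilutions (top 0.5 mg/mL; DMSO below 0.1%), 37 °C, 72 h.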

[3] = Cytotoxicity against human melanoma cells after 72 hrs; type: functional; details: Melanoma cell; in short: as §1
Caco-2 [4] = test: Growth inhibition of human Caco-2 cells; type: functional, cell-based
In short: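 Colony-formation assay: Caco-2 seeded at 10 cells/well in DMEM-10% FBS, given 3-fold dilutions (top 0.5 mg/mL), incubated 10 days at 37 °C. Colonies counted; colony number in treated (n = 2) vs control wells (n = 24) as %; IC50 from concentration-effect curve.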

MCF7 [5] = test: Cytotoxicity against human MCF7 cells after 72 hrs; type: functional; details: MCF7, 72 h; in short: as §1
H4 [6] = test: Tumor selectivity index, CC50 for human H4 cells to CC50 for human Caco-2 cells; type: functional
Rotavirus = test: Antiviral activity against gastrointestinal rotavirus in human Caco-2 cells assessed as inhibition of infectivity following virus attachment; type: functional, organism-based
In short: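 Caco-2 monolayers washed, exposed to rotavirus RF strain (1.5 TCID50/mL, 100 µL/well) for 1 h at 37 °C, 5% CO2; unbound virus washed off, then 3-fold serial compound dilutions added (top 0.5 mg/mL; DMSO below 0.1%).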

H4 [7] = test: Tumor selectivity index, CC50 for human H4 cells to CC50 for human melanoma cells; type: functional
H4 [8] = test: Cytotoxicity against human H4 cells after 72 hrs; type: functional; details: H4, 72 h; in short: as §1
MCF7 [9] = test: Tumor selectivity index, CC50 for human H4 cells to CC50 for human MCF7 cells; type: functional

Cc1cn([C@H]2C[C@H](N=[N+]=[N-])[C@@H](CO)O2)c(=O)[nH]c1=O [ZIDOVUDINE]
Ratio CC50/IC50 [1]: 2.5
CC50 (Caco-2 [2]): 56.1 µM

O=C(Nc1ncnc2ncn([C@H]3C=C(F)C(=O)[C@@H](COC(c4ccccc4)(c4ccccc4)c4ccccc4)O3)c12)c1ccccc1
CC50 [3]: 9.5 µM
IC50 (Caco-2 [4]): 1.1 µM
CC50 (MCF7 [5]): 9.5 µM
Ratio (H4 [6]): 25
IC50 (Rotavirus): 799 µM
Ratio (H4 [7]): 84.1
Ratio CC50/IC50 [1]: 0.04
CC50 (Caco-2 [2]): 31.9 µM
CC50 (H4 [8]): 799 µM
Ratio (MCF7 [9]): 84.1

O=c1[nH]cc(F)c(=O)[nH]1 [FLUOROURACIL]
Ratio (H4 [6]): 10
Ratio (H4 [7]): 83.4
Ratio (MCF7 [9]): 5
